Source: ChEMBL document CHEMBL3045462, “Synthesis and fungicidal activity of novel 4,4'-bis(2' '-aryl-5' '-methyl/unsubstituted-4' '-oxo-thiazolidin-3' '-yl) bibenzyl” (2003)

Columns and labels:
Type in all cases: functional
Conditions in all cases: read-out: GI
[1] = test system: Penicillium citrinum; test: Growth inhibition of Penicillium citrinum at 1000 ppm after 96 hr by poisoned food technique
Method in brief: (§1)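 Poisoned food technique in vitro: test compound mixed into Czapek's agar at 1000, 100 or 10 ppm, then Fusarium oxysporum or Penicillium citrinum grown on the medium. Growth inhibition was scored following previously described methods.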

[2] = test system: Fusarium oxysporum; test: Growth inhibition of Fusarium oxysporum at 100 ppm after 96 hr by poisoned food technique; method in brief: as §1
[3] = test system: Fusarium oxysporum; test: Growth inhibition of Fusarium oxysporum at 10 ppm after 96 hr by poisoned food technique; method in brief: as §1
[4] = test system: Penicillium citrinum; test: Growth inhibition of Penicillium citrinum at 100 ppm after 96 hr by poisoned food technique; method in brief: as §1
[5] = test system: Fusarium oxysporum; test: Growth inhibition of Fusarium oxysporum at 1000 ppm after 96 hr by poisoned food technique; method in brief: as §1
[6] = test system: Penicillium citrinum; test: Growth inhibition of Penicillium citrinum at 10 ppm after 96 hr by poisoned food technique; method in brief: as §1

## C(=N\c1ccc(CCc2ccc(/N=C/c3ccccc3)cc2)cc1)/c1ccccc1
[1]
  inhibition of growth at 1000 ppm: 56%
[2]
  inhibition of growth at 100 ppm: 24%
[3]
  inhibition of growth at 10 ppm: 9%
[4]
  inhibition of growth at 100 ppm: 20%
[5]
  inhibition of growth at 1000 ppm: 50%
[6]
  inhibition of growth at 10 ppm: 13%

## COc1ccc(/C=N/c2ccc(CCc3ccc(/N=C/c4ccc(OC)cc4)cc3)cc2)cc1
[1]
  inhibition of growth at 1000 ppm: 58%
[2]
  inhibition of growth at 100 ppm: 36%
[3]
  inhibition of growth at 10 ppm: 29%
[4]
  inhibition of growth at 100 ppm: 44%
[5]
  inhibition of growth at 1000 ppm: 46%
[6]
  inhibition of growth at 10 ppm: 21%

## Clc1ccc(/C=N/c2ccc(CCc3ccc(/N=C/c4ccc(Cl)cc4)cc3)cc2)cc1
[1]
  inhibition of growth at 1000 ppm: 88%
[2]
  inhibition of growth at 100 ppm: 47%
[3]
  inhibition of growth at 10 ppm: 20%
[4]
  inhibition of growth at 100 ppm: 30%
[5]
  inhibition of growth at 1000 ppm: 83%
[6]
  inhibition of growth at 10 ppm: 15%

## COc1ccc(/C=N/c2ccc(CCc3ccc(/N=C/c4ccc(OC)c(OC)c4)cc3)cc2)cc1OC
[1]
  inhibition of growth at 1000 ppm: 42%
[2]
  inhibition of growth at 100 ppm: 43%
[3]
  inhibition of growth at 10 ppm: 31%
[4]
  inhibition of growth at 100 ppm: 27%
[5]
  inhibition of growth at 1000 ppm: 55%
[6]
  inhibition of growth at 10 ppm: 19%

## Oc1ccccc1/C=N/c1ccc(CCc2ccc(/N=C/c3ccccc3O)cc2)cc1
[1]
  inhibition of growth at 1000 ppm: 50%
[2]
  inhibition of growth at 100 ppm: 53%
[3]
  inhibition of growth at 10 ppm: 25%
[4]
  inhibition of growth at 100 ppm: 33%
[5]
  inhibition of growth at 1000 ppm: 62%
[6]
  inhibition of growth at 10 ppm: 23%

## COc1cc(/C=N/c2ccc(CCc3ccc(/N=C/c4ccc(O)c(OC)c4)cc3)cc2)ccc1O
[1]
  inhibition of growth at 1000 ppm: 57%
[2]
  inhibition of growth at 100 ppm: 47%
[3]
  inhibition of growth at 10 ppm: 48%
[4]
  inhibition of growth at 100 ppm: 45%
[5]
  inhibition of growth at 1000 ppm: 51%
[6]
  inhibition of growth at 10 ppm: 37%

## O=C1CS[C@@H](c2ccccc2)N1c1ccc(CCc2ccc(N3C(=O)CS[C@H]3c3ccccc3)cc2)cc1
[1]
  inhibition of growth at 1000 ppm: 51%
[2]
  inhibition of growth at 100 ppm: 30%
[3]
  inhibition of growth at 10 ppm: 12%
[4]
  inhibition of growth at 100 ppm: 20%
[5]
  inhibition of growth at 1000 ppm: 55%
[6]
  inhibition of growth at 10 ppm: 10%

## COc1ccc([C@@H]2SCC(=O)N2c2ccc(CCc3ccc(N4C(=O)CS[C@H]4c4ccc(OC)cc4)cc3)cc2)cc1
[1]
  inhibition of growth at 1000 ppm: 46%
[2]
  inhibition of growth at 100 ppm: 50%
[3]
  inhibition of growth at 10 ppm: 24%
[4]
  inhibition of growth at 100 ppm: 32%
[5]
  inhibition of growth at 1000 ppm: 61%
[6]
  inhibition of growth at 10 ppm: 17%

## O=C1CS[C@@H](c2ccc(Cl)cc2)N1c1ccc(CCc2ccc(N3C(=O)CS[C@H]3c3ccc(Cl)cc3)cc2)cc1
[1]
  inhibition of growth at 1000 ppm: 87%
[2]
  inhibition of growth at 100 ppm: 43%
[3]
  inhibition of growth at 10 ppm: 15%
[4]
  inhibition of growth at 100 ppm: 33%
[5]
  inhibition of growth at 1000 ppm: 82%
[6]
  inhibition of growth at 10 ppm: 8%

## COc1ccc([C@@H]2SCC(=O)N2c2ccc(CCc3ccc(N4C(=O)CS[C@H]4c4ccc(OC)c(OC)c4)cc3)cc2)cc1OC
[1]
  inhibition of growth at 1000 ppm: 67%
[2]
  inhibition of growth at 100 ppm: 26%
[3]
  inhibition of growth at 10 ppm: 24%
[4]
  inhibition of growth at 100 ppm: 50%
[5]
  inhibition of growth at 1000 ppm: 38%
[6]
  inhibition of growth at 10 ppm: 26%

## O=C1CS[C@@H](c2ccccc2O)N1c1ccc(CCc2ccc(N3C(=O)CS[C@H]3c3ccccc3O)cc2)cc1
[1]
  inhibition of growth at 1000 ppm: 67%
[2]
  inhibition of growth at 100 ppm: 50%
[3]
  inhibition of growth at 10 ppm: 39%
[4]
  inhibition of growth at 100 ppm: 40%
[5]
  inhibition of growth at 1000 ppm: 61%
[6]
  inhibition of growth at 10 ppm: 25%

## COc1cc([C@@H]2SCC(=O)N2c2ccc(CCc3ccc(N4C(=O)CS[C@H]4c4ccc(O)c(OC)c4)cc3)cc2)ccc1O
[1]
  inhibition of growth at 1000 ppm: 73%
[2]
  inhibition of growth at 100 ppm: 65%
[3]
  inhibition of growth at 10 ppm: 40%
[4]
  inhibition of growth at 100 ppm: 56%
[5]
  inhibition of growth at 1000 ppm: 78%
[6]
  inhibition of growth at 10 ppm: 38%

## C[C@@H]1S[C@@H](c2ccccc2)N(c2ccc(CCc3ccc(N4C(=O)[C@H](C)S[C@H]4c4ccccc4)cc3)cc2)C1=O
[1]
  inhibition of growth at 1000 ppm: 100%
[2]
  inhibition of growth at 100 ppm: 81%
[3]
  inhibition of growth at 10 ppm: 59%
[4]
  inhibition of growth at 100 ppm: 79%
[5]
  inhibition of growth at 1000 ppm: 100%
[6]
  inhibition of growth at 10 ppm: 53%

## COc1ccc([C@@H]2S[C@@H](C)C(=O)N2c2ccc(CCc3ccc(N4C(=O)[C@H](C)S[C@H]4c4ccc(OC)cc4)cc3)cc2)cc1
[1]
  inhibition of growth at 1000 ppm: 88%
[2]
  inhibition of growth at 100 ppm: 62%
[3]
  inhibition of growth at 10 ppm: 41%
[4]
  inhibition of growth at 100 ppm: 69%
[5]
  inhibition of growth at 1000 ppm: 85%
[6]
  inhibition of growth at 10 ppm: 45%

## C[C@@H]1S[C@@H](c2ccc(Cl)cc2)N(c2ccc(CCc3ccc(N4C(=O)[C@H](C)S[C@H]4c4ccc(Cl)cc4)cc3)cc2)C1=O
[1]
  inhibition of growth at 1000 ppm: 68%
[2]
  inhibition of growth at 100 ppm: 65%
[3]
  inhibition of growth at 10 ppm: 40%
[4]
  inhibition of growth at 100 ppm: 42%
[5]
  inhibition of growth at 1000 ppm: 75%
[6]
  inhibition of growth at 10 ppm: 30%

## COc1ccc([C@@H]2S[C@@H](C)C(=O)N2c2ccc(CCc3ccc(N4C(=O)[C@H](C)S[C@H]4c4ccc(OC)c(OC)c4)cc3)cc2)cc1OC
[1]
  inhibition of growth at 1000 ppm: 63%
[2]
  inhibition of growth at 100 ppm: 58%
[3]
  inhibition of growth at 10 ppm: 51%
[4]
  inhibition of growth at 100 ppm: 55%
[5]
  inhibition of growth at 1000 ppm: 71%
[6]
  inhibition of growth at 10 ppm: 46%

## C[C@@H]1S[C@@H](c2ccccc2O)N(c2ccc(CCc3ccc(N4C(=O)[C@H](C)S[C@H]4c4ccccc4O)cc3)cc2)C1=O
[1]
  inhibition of growth at 1000 ppm: 78%
[2]
  inhibition of growth at 100 ppm: 71%
[3]
  inhibition of growth at 10 ppm: 30%
[4]
  inhibition of growth at 100 ppm: 65%
[5]
  inhibition of growth at 1000 ppm: 88%
[6]
  inhibition of growth at 10 ppm: 37%

## COc1cc([C@@H]2S[C@@H](C)C(=O)N2c2ccc(CCc3ccc(N4C(=O)[C@H](C)S[C@H]4c4ccc(O)c(OC)c4)cc3)cc2)ccc1O
[1]
  inhibition of growth at 1000 ppm: 87%
[2]
  inhibition of growth at 100 ppm: 85%
[3]
  inhibition of growth at 10 ppm: 76%
[4]
  inhibition of growth at 100 ppm: 58%
[5]
  inhibition of growth at 1000 ppm: 91%
[6]
  inhibition of growth at 10 ppm: 45%
